Source: PMC6555264 (Infection and Drug Resistance, 2019)
“And” between values parts separate entries of the source, which are not always exact repeats. Equal values may be shown once.

What was measured:
Serratia marcescens = type: cell-based
B. mallei = type: cell-based, Burkholderia mallei
Providencia stuartii = type: cell-based
A. baumannii [1] = assay: Broth microdilution MIC, alone and with AR-12; type: cell-based, Acinetobacter baumannii; details: for fold reduction of MIC in the presence of 4 μg/ml of AR-12: MDR A. baumannii (2 out of 4 strains tested); for MIC: strain 34299 (JMI Laboratories), drug alone; for MIC (4 µg/ml AR-12): strain 34299, with 4 µg/ml AR-12
How it was run: (§1)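 Colonies from Mueller-Hinton II agar (37°C, overnight) were suspended in PBS, sized by OD600 and diluted in CAMHB, giving a final inoculum of 5×10^5 CFU/ml. Single-drug MICs: 96-well round-bottom plates, static 37°C for 18–24 h, growth scored visually. Checkerboard: twofold polymyxin B or colistin (0.13–64 or 128 μg/ml) against twofold test compound (1–64 or 128 μg/ml; DMSO stock), incubated 16–20 h.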

Proteus mirabilis = type: cell-based
B. pseudomallei = type: cell-based, Burkholderia pseudomallei
[2] = test system: panel of MDR Gram-negative pathogenic bacterial strains; assay: Broth dilution MIC, whole panel; type: cell-based; details: for fold reduction of MIC in the presence of AR-12: certain polymyxin-resistant Gram-negative bacterial strains
How it was run: as §1

K. pneumoniae [3] = assay: Broth microdilution MIC, alone and with AR-12; type: cell-based, Klebsiella pneumoniae; details: for MIC: drug alone; for MIC (4 µg/ml AR-12): with 4 µg/ml AR-12
How it was run: as §1

Protein binding in mice = type: in vitro ADME
[4] = Maximum tolerated dose in mice; type: in vivo; details: p.o.
[5] = Pharmacokinetic study in mice, oral; type: in vivo, Balb/c mice
How it was run: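 Female Balb/c mice received a single oral dose of test compound at 80 mg/kg, formulated at 8 mg/mL in 10% Solutol HS 15. Plasma was sampled at 0, 0.5, 1, 2, 4, 8, 10 and 24 h, with 3 mice per time point. Drug levels were quantified by HPLC.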

Enterobacter cloacae = type: cell-based
Francisella strains = details: cited from earlier work
cyclooxygenase 2 (COX-2) = details: eukaryotic host; cited from earlier work
[6] = test system: MDR clinical isolate of N. gonorrhoeae; details: cited from earlier work
[7] = test system: ampicillin and kanamycin-resistant E. coli strain; details: laboratory-generated ampicillin and kanamycin-resistant E. coli; cited from earlier work
[8] = test system: Francisella tularensis and F. novicida in THP-1 macrophages; details: cited from earlier work
[9] = test system: A. baumannii strains and K. pneumoniae strains; assay: Dansyl polymyxin permeability assay; type: cell-based; details: increasing concentrations of AR-12; depending on the strain; DP 0.6 μM
How it was run: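 Log-phase cells (overnight culture subcultured 1:100 for 2–3 h) were pelleted at 0.5 OD-equivalent and resuspended in 1 ml of 5 mM HEPES at room temperature. Fluorescence was read at room temperature (ex 320, em 500 nm), with cell-free wells subtracted. Two or more repeats.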

[10] = test system: A. baumannii and K. pneumoniae strains; assay: N-phenyl-1-naphthylamine; type: cell-based; details: AR-12 4 μg/ml and 8 μg/ml
How it was run: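 Cell suspensions were prepared as for the dansyl polymyxin assay (log phase, in 5 mM HEPES). Cells were added at 1:4 to a HEPES/NPN/test compound mix, in triplicate. Fluorescence was read at room temperature (ex 355, em 405 nm), with cell-free wells subtracted. Two or more independent repeats.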

A. baumannii [11] = assay: Bacterial growth assay; type: cell-based, Acinetobacter baumannii
How it was run: (§2)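 Cultures were grown overnight (~16 h) in CAMHB at 37°C with shaking, then subcultured 1:100 for 2–3 h to log phase. 5×10^5 CFU/ml were dispensed into CAMHB wells holding preset drug concentrations, in triplicate. Plates were shaken at 37°C, with OD600 read automatically every 15 min for 24 h. Two or more independent repeats.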

K. pneumoniae [12] = assay: Bacterial growth assay; type: cell-based, Klebsiella pneumoniae
How it was run: as §2

[13] = strain 30835 (JMI Laboratories)

Compound	MIC (Serratia marcescens)	MIC (4 µg/ml AR-12) (Serratia marcescens)	MIC (B. mallei)	MIC (Providencia stuartii)	MIC (4 µg/ml AR-12) (Providencia stuartii)	fold reduction of MIC in the presence of 4 μg/ml of AR-12 (A. baumannii [1])	MIC (A. baumannii [1])	MIC (4 µg/ml AR-12) (A. baumannii [1])	MIC (Proteus mirabilis)	MIC (4 µg/ml AR-12) (Proteus mirabilis)	MIC (B. pseudomallei)	fold reduction of MIC in the presence of AR-12 [2]	MIC (K. pneumoniae [3]; strain 0010 (CDC))	MIC (4 µg/ml AR-12) (K. pneumoniae [3]; strain 0010)	MIC (K. pneumoniae [3]; [13])	MIC (4 µg/ml AR-12) (K. pneumoniae [3]; strain 30835)	MIC (K. pneumoniae [3]; strain 101434 (USAMRIID))	MIC (4 µg/ml AR-12) (K. pneumoniae [3]; strain 101434)	MIC (K. pneumoniae [3]; strain 101522 (USAMRIID))	MIC (K. pneumoniae [3]; strain 101783 (USAMRIID))	also measured
polymyxin B	>64 µg/mL	>64 µg/mL and 64 µg/mL	128 µg/mL	>64 µg/mL	>64 µg/mL	4–16 fold	16 µg/mL	≤2 µg/mL	>64 µg/mL	64 µg/mL and >64 µg/mL	>128 µg/mL	4–60 fold	2 µg/mL	2 µg/mL	128 µg/mL	≤2 µg/mL	64 µg/mL	16 µg/mL	64 µg/mL	>64 µg/mL	MIC (4 µg/ml AR-12) (B. mallei): 128 µg/mL; MIC (4 µg/ml AR-12) (B. pseudomallei): >128 µg/mL; MIC (4 µg/ml AR-12) (K. pneumoniae [3]; strain 101783): 2 µg/mL
NCC(=O)Nc1ccc(-n2nc(C(F)(F)F)cc2-c2ccc3c(ccc4ccccc43)c2)cc1 [AR-12]	>64 µg/mL	–	>128 µg/mL	>64 µg/mL	–	–	>128 µg/mL	–	>64 µg/mL	–	>128 µg/mL	–	>64 µg/mL	–	–	–	>64 µg/mL	–	>64 µg/mL	>64 µg/mL	protein bound (Protein binding in mice): 99%; maximum tolerated dose [4]: 100 mg/kg; bioavailability [5]: poor; AUC (0–24 hrs) ([5]; 80 mg/kg, p.o., q.d.): 41400 ng·h/mL; Cmax ([5]; 80 mg/kg, p.o., q.d.): 2100 ng/mL; Tmax ([5]; 80 mg/kg, p.o., q.d.): 10 h; plasma levels sustained over a 24 hrs period ([5]; 80 mg/kg, p.o., q.d.): 1.5–2.1 μg/mL and ~ 2 μg/mL; MIC (Enterobacter cloacae): >64 µg/mL; direct antibacterial activity (Francisella strains): did not have any direct antibacterial activity; COX-2 inhibitory activities (cyclooxygenase 2 (COX-2)): devoid of cyclooxygenase 2 (COX-2) inhibitory activities; bacterial proliferation [6]: reduced the proliferation; bacterial growth [7]: significantly inhibited the growth; intracellular survival of bacteria in macrophages [8]: inhibit the intracellular survival; enhancement of dansyl polymyxin B (DP) fluorescence [9]: 25–50 fold; lowest AR-12 concentration at which the potentiating activity was observed for majority of the MDR strains ([2]; combination with polymyxin B or colistin): 4 µg/mL; MIC of AR-12 alone ([2]; panel of MDR pathogens, tested upto 64 µg/ml): > 64 µg/mL; effect on NPN fluorescence (outer membrane permeability) [10]: increased the fluorescence of NPN
colistin	>64 µg/mL	>64 µg/mL	–	>64 µg/mL	>64 µg/mL	4–16 fold	>64 µg/mL	4 µg/mL	>64 µg/mL	>64 µg/mL	–	4–60 fold	8 µg/mL	8 µg/mL	>64 µg/mL	16 µg/mL	>64 µg/mL	16 µg/mL	>64 µg/mL	>64 µg/mL	colistin concentration giving growth inhibition (A. baumannii [11]; MDR A. baumannii 34299, colistin alone): > 32 µg/mL; colistin concentration giving growth inhibition (A. baumannii [11]; MDR A. baumannii 34299, in the presence of 4 μg/ml AR-12): 1 µg/mL; colistin concentration giving growth inhibition (A. baumannii [11]; polymyxin sensitive ATCC A. baumannii 19606, colistin alone): 0.5 µg/mL; colistin concentration giving growth inhibition (A. baumannii [11]; polymyxin sensitive ATCC A. baumannii 19606, in the presence of 4 μg/ml AR-12): 0.015 µg/mL; MIC (4 µg/ml AR-12) (Enterobacter cloacae): 16 µg/mL; fold reduction of MIC in the presence of 4 μg/ml of AR-12 (K. pneumoniae [3]; MDR K. pneumoniae (polymyxin B 7 out of 7, colistin 5 out of 7 strains tested)): 4–60 fold; MIC (4 µg/ml AR-12) (K. pneumoniae [3]; strain 101522): 8 µg/mL; MIC (4 µg/ml AR-12) (K. pneumoniae [3]; strain 101783): 1 µg/mL; colistin concentration giving growth inhibition (K. pneumoniae [12]; MDR K. pneumoniae 30835, colistin alone): 8 µg/mL; colistin concentration giving growth inhibition (K. pneumoniae [12]; MDR K. pneumoniae 30835, in the presence of 4 μg/ml AR-12): 1 µg/mL; colistin concentration giving growth inhibition (K. pneumoniae [12]; polymyxin sensitive ATCC K. pneumoniae 13833, colistin alone): 2 µg/mL; colistin concentration giving growth inhibition (K. pneumoniae [12]; polymyxin sensitive ATCC K. pneumoniae 13833, in the presence of 4 μg/ml AR-12): 0.125 µg/mL
